Assays:
HL-60 [1] = assay: Cytotoxic activity against Human promyelocytic Leukemia HL-60 Concentration of agent required to reduce cell viability by 90%; format: functional
Method in brief: (§1)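 Modified MTT assay. Cells seeded per well with graded drug: CHO 2.5 × 10^3, B16 5 × 10^3, P388 and LLC 10^4, HL-60 and LoVo 5 × 10^4. After 68 h, MTT (2.5 mg/mL) added for 4 h at 37 °C. Formazan dissolved in DMSO and A550 read. Inhibition taken as fractional A550 decrease vs control. IC50/IC90 from Chou's median-effect equation.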

P388 [2] = assay: Cytotoxic activity against Murine Lymphocytic Leukemia P388 Concentration of agent required to reduce cell viability by 50%; format: functional, cell-based; details: Mus musculus; method in brief: as §1
P388 [3] = assay: Cytotoxic activity Murine Lymphocytic Leukemia P388 Concentration of agent required to reduce cell viability by 90%; format: functional; details: Mus musculus; method in brief: as §1
HL-60 [4] = assay: Cytotoxic activity against Human promyelocytic Leukemia HL-60 Concentration of agent required to reduce cell viability by 50%; format: functional, cell-based; method in brief: as §1
HL-60 [5] = assay: Cytotoxic activity against human promyelocytic leukemia HL-60 concentration of agent required to reduce cell viability by 50%; format: functional, cell-based; method in brief: as §1
CHO [6] = assay: Cytotoxic activity against solid tumor, CHO (Chinese hamster ovaric carcinoma) Concentration of agent required to reduce cell viability by 50%; format: functional, cell-based; details: Cricetulus griseus; method in brief: as §1
[7] = tested on: Lewis lung carcinoma cell line; assay: Cytotoxic activity against solid tumor LLC(Lewis lung carcinoma), concentration of agent required to reduce cell viability by 90%; format: functional; details: Mus musculus; method in brief: as §1
P388 [8] = assay: Cytotoxic activity against murine lymphocytic leukemia P388 concentration of agent required to reduce cell viability by 50%; format: functional, cell-based; details: Mus musculus; method in brief: as §1
[9] = Ratio of cytotoxicity of compound towards bone marrow sample and to that of HL-60 was determined as IC90BM/IC90HL; format: functional
Method in brief: (§2)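 Second-stage assay on HL-60 (5 × 10^4/well) and soybean-agglutinin-negative mononuclear marrow cells (5 × 10^5/well) from six healthy donors. Four wells per concentration, 48 h at 37 °C, then [125I]iododeoxyuridine plus fluorodeoxyuridine for 18 h. Inhibition from fractional uptake decrease; IC50/IC90 by median-effect equation. Ranges are antilog(mean log ± 2SD); ratios use mean antilogs.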

[10] = tested on: Lewis lung carcinoma cell line; assay: Cytotoxic activity against solid tumor LLC(Lewis lung carcinoma), concentration of agent required to reduce cell viability by 50%; format: functional, cell-based; details: Mus musculus; method in brief: as §1
Homo sapiens [11] = organism: Homo sapiens; assay: Relative cytotoxicity against human bone marrow samples; format: functional; method in brief: as §2
LoVo [12] = assay: Cytotoxic activity against solid tumor, LoVo, (human colon adenocarcinoma) concentration of agent required to reduce cell viability by 50%; format: functional, cell-based; method in brief: as §1
HL-60 [13] = assay: (§3) Relative cytotoxicity against human promyelocytic leukemia(HL-60) cells; format: functional, cell-based; method in brief: as §2
CHO [14] = assay: Cytotoxic activity against solid tumor, CHO (Chinese hamster ovaric carcinoma) concentration of agent required to reduce cell viability by 90%; format: functional; details: Cricetulus griseus; method in brief: as §1
P388 [15] = assay: Cytotoxic activity against murine lymphocytic leukemia P388 concentration of agent required to reduce cell viability by 90%; format: functional; details: Mus musculus; method in brief: as §1
HL-60 [16] = assay: Cytotoxic activity against human promyelocytic leukemia HL-60 concentration of agent required to reduce cell viability by 90%; format: functional; method in brief: as §1
HL-60 [17] = assay: as §3; format: functional; method in brief: as §2
B16 [18] = assay: Cytotoxic activity against solid tumor, B16 (murine melanoma) concentration of agent required to reduce cell viability by 50%; format: functional, cell-based; details: Mus musculus; method in brief: as §1
B16 [19] = assay: Cytotoxic activity against solid tumor, B16 (murine melanoma) Concentration of agent required to reduce cell viability by 90%; format: functional; details: Mus musculus; method in brief: as §1
[20] = Ratio of cytotoxicity of compound towards bone marrow sample and to that of HL-60 was determined as IC50BM/IC90HL; format: functional; method in brief: as §2
LoVo [21] = assay: Cytotoxic activity against solid tumor, LoVo, (human colon adenocarcinoma) concentration of agent required to reduce cell viability by 90%; format: functional; method in brief: as §1
[22] = Ratio of cytotoxicity of compound towards bone marrow sample and to that of HL-60 was determined as IC50BM/IC50HL; format: functional; method in brief: as §2
P388 [23] = assay: In vivo antitumor activity against Murine P388 Leukemia at 60 mg/kg dose;(Median survival time of treated mice)/(median survival time of controls) x100; format: functional, Mus musculus
Method in brief: (§4)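 Female BD2F1 mice (8 weeks, 20-22 g), eight per group, given 10^5 P388 cells ip on day 0. From 24 h later, drug was given ip once daily for 9 days as a micronized suspension in 0.5% carboxymethylcellulose. Deaths were recorded daily over a 33-day study. %T/C = median survival time of treated / median survival time of controls × 100; >125 taken as significant.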

Homo sapiens [24] = organism: Homo sapiens; assay: Relative cytotoxicity against Human bone marrow samples; Value is in range, activity expressed as IC90; format: functional; method in brief: as §2
P388 [25] = assay: In vivo antitumor activity against Murine P388 Leukemia at 6.67 mg/kg dose;(Median survival time of treated mice)/(median survival time of controls) x100; format: functional, Mus musculus; method in brief: as §4
[26] = Ratio of antilog(mean log IC50 in bone marrow sample) and antolog(mean log IC90) in HL-60); format: functional; method in brief: as §2
LoVo [27] = assay: Cytotoxic activity against solid tumor, LoVo, (human colon adenocarcinoma) Concentration of agent required to reduce cell viability by 50%; format: functional, cell-based; method in brief: as §1
HL-60 [28] = assay: Relative cytotoxicity against Human promyelocytic Leukemia(HL-60) cells; Value is in range, activity expressed as IC50; format: functional, cell-based; method in brief: as §2
[29] = Ratio of antilog(mean log IC50 in bone marrow sample) and antolog(mean log IC50) in HL-60); format: functional; method in brief: as §2
P388 [30] = assay: In vivo antitumor activity against Murine P388 Leukemia at 20 mg/kg dose;(Median survival time of treated mice)/(median survival time of controls) x100; format: functional, Mus musculus; method in brief: as §4
CHO [31] = assay: Cytotoxic activity against solid tumor, CHO (Chinese hamster ovaric carcinoma) Concentration of agent required to reduce cell viability by 90%; format: functional; details: Cricetulus griseus; method in brief: as §1
B16 [32] = assay: Cytotoxic activity against solid tumor, B16 (murine melanoma) Concentration of agent required to reduce cell viability by 50%; format: functional, cell-based; details: Mus musculus; method in brief: as §1
HL-60 [33] = assay: Relative cytotoxicity against Human promyelocytic Leukemia(HL-60) cells; Value is in range, activity expressed as IC90; format: functional; method in brief: as §2
LoVo [34] = assay: Cytotoxic activity against solid tumor, LoVo, (human colon adenocarcinoma) Concentration of agent required to reduce cell viability by 90%; format: functional; method in brief: as §1
Homo sapiens [35] = organism: Homo sapiens; assay: Relative cytotoxicity against Human bone marrow samples; Value is in range, activity expressed as IC50; format: functional; method in brief: as §2
[36] = Ratio of antilog(mean log IC90 in bone marrow sample) and antolog(mean log IC90) in HL-60); format: functional; method in brief: as §2

Row | Structure (SMILES) | IC90 (HL-60 [1]) [µM] | IC50 (P388 [2]) [µM] | IC90 (P388 [3]) [µM] | IC50 (HL-60 [4]) [µM] | IC50 (HL-60 [5]) [µM] | IC50 (CHO [6]) [µM] | IC90 [7] [µM] | IC50 (P388 [8]) [µM] | IC50 [10] [µM] | IC90 (P388 [15]) [µM] | IC90 (HL-60 [16]) [µM] | IC90 (B16 [19]) [µM] | further results
1 | CCn1c2cc(Cl)ccc2c(=O)c2c(O)cc(O)cc21 | > 100 | > 100 | > 100 | > 100 |  |  |  |  |  |  |  |  | 
2 | CCn1c2cc(N3CCN(C)CC3)c(N)cc2c(=O)c2c(O)cc(OC)cc21 |  |  |  |  | 17 | 6 | 11 | 2.9 | 9.3 | 8.9 | 24 | 12 | Ratio [9]: 2.7; IC50 (Homo sapiens [11]): 10.7 µM; IC90 (Homo sapiens [11]): 89.1 µM; IC50 (LoVo [12]): 10 µM; IC50 (HL-60 [13]): 19.1 µM; IC90 (CHO [14]): 11 µM; IC90 (HL-60 [17]): 22.9 µM; IC50 (B16 [18]): 8.6 µM; Ratio [20]: 0.4; IC90 (LoVo [21]): 15 µM; Ratio [22]: 0.4
3 | CCn1c2cc(N3CCN(C)CC3)c(N)cc2c(=O)c2c(OC)cc(OC)cc21 |  |  |  |  | 61 |  |  | 16 |  | 26 | 99 |  | 
4 | CN1CCN(c2cc3nc4cc(O)cc(O)c4c(O)c3cc2N)CC1 | > 100 | 57 | > 100 | > 100 |  |  |  |  |  |  |  |  | 
5 | CCN(CC)c1cc2c(cc1N)c(=O)c1c(O)cc(O)cc1n2CC | 58 | 24 | 50 | 24 |  |  |  |  |  |  |  |  | 
6 | CCn1c2cc(N3CCN(C)CC3)c(N)cc2c(=O)c2c(O)cc(O)cc21 | 34 | 4.6 | 13 | 23 |  | 5.8 | 17 |  | 11 |  |  | 19 | T/C (P388 [23]): 132%; IC90 (Homo sapiens [24]): 20.3 µM; T/C (P388 [25]): 115%; Ratio [26]: 0.1; IC50 (LoVo [27]): 17 µM; IC50 (HL-60 [28]): 27.7 µM; Ratio [29]: 0.1; T/C (P388 [30]): 116%; IC90 (CHO [31]): 19 µM; IC50 (B16 [32]): 9.9 µM; IC90 (HL-60 [33]): 42.6 µM; IC90 (LoVo [34]): 47 µM; IC50 (Homo sapiens [35]): 3.27 µM; Ratio [36]: 0.5
7 | CCn1c2cc(N3CCCC3)c(N)cc2c(=O)c2c(O)cc(O)cc21 |  | > 100 | > 100 |  |  |  |  |  |  |  |  |  | 
8 | CCN(CC)CCn1c2cc(Cl)c(N)cc2c(=O)c2c(OC)cc(OC)cc21 |  |  |  |  | 8.6 |  |  | 4.3 |  | 14 | 29 |  | 
9 | CCN(CC)CCn1c2cc(N3CCN(C)CC3)c(N)cc2c(=O)c2c(O)cc(O)cc21 | 19 | 7.2 | 13 | 11 |  | 7.1 | 35 |  | 24 |  |  | 23 | IC50 (LoVo [27]): 17 µM; IC90 (CHO [31]): 16 µM; IC50 (B16 [32]): 16 µM; IC90 (LoVo [34]): 21 µM
10 | CCn1c2cc(Cl)c(N)cc2c(=O)c2c(O)cc(OC)cc21 |  |  |  |  |  |  |  | 16 |  | > 100 |  |  | 
11 | CCn1c2cc(Cl)c(N)cc2c(=O)c2c(OC)cc(OC)cc21 |  |  |  |  | 16 |  |  | 14 |  | 33 | 62 |  | 
12 | CCN(CC)CCn1c2cc(OC)c(N)cc2c(=O)c2c(O)cc(O)cc21 | 27 | 2.8 | 5.9 | 8.2 |  | 5.6 | 32 |  | 10 |  |  | 11 | IC50 (LoVo [27]): 11 µM; IC90 (CHO [31]): 20 µM; IC50 (B16 [32]): 3.4 µM; IC90 (LoVo [34]): 36 µM

From ChEMBL document CHEMBL1132240, “Design and synthesis of modified quinolones as antitumoral acridones” (J Med Chem, 1999)
